High-throughput results (PubChem BioAssay)
Hits are enriched below; roughly 2.7% of the tested compounds scored in any of these assays.
ASAP1 inh: ASAP1 ArfGAP inhibition; actives 0.19% (n = 360,000); AID 624377; inhibition, % at 16.5 µM; ASAP1-stimulated ARF1 GTP hydrolysis, GDP FP detection; in the data active means inhibition above about 25%;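 further: 0% = vehicle with enzyme and substrate and 100% = no enzyme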
pPAFAH inh: pPAFAH (human) enzyme inhibition; inhibition, % at 3.39 µM; Q13093; AID 463082; recombinant pPAFAH, FP-rhodamine probe fluorescence polarization; actives 1.5% (n = 330,000);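 active means inhibition above the mean inhibition across the screen plus 3 SD, cut at about 25% in these data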;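 further: inhibitors block binding of the rhodamine activity-based probe so polarization drops; 0% = enzyme with DMSO and 100% = wells lacking pPAFAH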
ARFGAP1 inh: rat ARFGAP1 inhibition; inhibition, % at 16.5 µM; AID 651572; Q62848; Arfgap1-stimulated ARF1 GTP hydrolysis, GDP FP detection; actives 0.26% (n = 360,000);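 active means inhibition above a per-plate limit, mean inhibition of low control wells plus 3 SD, cut at about 25% in these data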;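 further: 0% = DMSO wells with enzyme and 100% = wells lacking Arfgap1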
Target sequence (Q62848 1-136 limits assumed): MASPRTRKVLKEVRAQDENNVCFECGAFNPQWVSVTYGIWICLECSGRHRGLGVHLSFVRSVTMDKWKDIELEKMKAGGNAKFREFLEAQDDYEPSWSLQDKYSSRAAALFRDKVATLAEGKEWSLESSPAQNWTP
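Material: rat Arfgap1 catalytic domain, aa 1-136; also added: human ARF1(Δ1-17)-GTP substrate; compound dosing: one concentration, 16.5 µM, DMSO 1.26%; incubation: GTP hydrolysis reaction 2 h at 25 °C; measured by: Tracer-displacement fluorescence polarization with EDTA stop, 620/688 nm; evaluation: % inhibition from polarization; repeats: one replicate per compound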
PAFAH1B3 inh: PAFAH1B3 (human) inhibition; recombinant PAFAH1B3, FP-rhodamine probe, fluorescence polarization; inhibition, % at 3.39 µM; actives 0.28% (n = 340,000); AID 492972;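 active means inhibition above the screen-wide average of all tested compounds plus 3 SD, cut at about 25% in these data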;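 further: 0% = enzyme with DMSO only and 100% = wells lacking PAFAH1B3 protein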
PAFAH2 inh: PAFAH2 (human) inhibition; recombinant PAFAH2, FP-rhodamine activity probe, fluorescence polarization; actives 0.99% (n = 340,000); Q99487; inhibition, % at 3.39 µM;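 active means inhibition above the mean over all tested compounds plus 3 SD, cut at about 30% in these data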;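 further: inhibitors block probe labeling of enzyme so polarization drops; 0% = enzyme with DMSO and 100% = wells lacking PAFAH2 protein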
PAFAH1B2 FP inh: blocks human PAF acetylhydrolase 1b catalytic subunit 2; recombinant PAFAH1B2, FP-rhodamine activity probe, fluorescence polarization; inhibition, % at 3.39 µM; actives 1.2% (n = 340,000); AID 492953;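 active means inhibition above the mean of all tested compounds plus 3 SD, cut at about 24% in these data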;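 further: 0% = enzyme with DMSO and 100% = wells lacking PAFAH1B2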
Target sequence (P68402 whole entry, looked up): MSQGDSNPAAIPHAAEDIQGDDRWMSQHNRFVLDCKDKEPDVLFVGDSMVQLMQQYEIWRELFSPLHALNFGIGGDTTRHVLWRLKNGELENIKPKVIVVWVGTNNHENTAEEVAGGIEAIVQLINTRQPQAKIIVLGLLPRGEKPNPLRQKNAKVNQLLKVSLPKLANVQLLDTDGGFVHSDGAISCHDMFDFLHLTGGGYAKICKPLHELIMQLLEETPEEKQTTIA
Numbers without * were called inactive; / = not tested or not shown.

SMILES | ASAP1 inh | pPAFAH inh | ARFGAP1 inh | PAFAH1B3 inh | PAFAH2 inh | PAFAH1B2 FP inh
Cc1ccc(CNC(=O)c2ccc3c(=O)c(O)c(-c4ccc(C)cc4)[nH]c3c2)cc1 | -13 | 27* | 0 | 11 | -22 | 8
CCOC(=O)N(C)[C@H]1C[C@H]2c3cc(-c4ccccc4C)ccc3CCN2C[C@H]1[C@H](C)O | -1 | / | 5 | / | / | /
Cc1nn(C)c(Oc2ccccc2)c1CCNS(=O)(=O)c1ccc(Cl)cc1 | -4 | 11 | -6 | 3 | 21 | 25*
C[C@@H]1COC(=O)[C@H](Cc2ccc(F)cc2)CC/C=C/C[C@@H](CC(=O)N[C@H](CO)Cc2ccccc2)C(=O)N1 | 6 | 2 | 4 | 9 | 3 | 8
Cc1ccc(-c2csc(N3N=C(c4ccccc4)/C(=C\c4ccc(N(C)C)cc4)C3=O)n2)cc1 | / | 28* | / | / | / | /
Cc1ccc(-n2c(Cc3cccn3C)nnc2SCC(=O)NCc2ccco2)cc1 | 4 | 29* | 14 | 3 | 3 | 1
COc1cc(/C=C/C(=O)OCC(=O)c2ccc(S(=O)(=O)N3CCCCC3)cc2)cc(OC)c1OC | -17 | / | -2 | -1 | 4 | 2
CC(C)CNC(=O)COC(=O)c1ccc2c(c1)C(=O)N(Cc1ccco1)C2=O | -7 | 27* | -11 | 0 | 5 | 0
O=C(Nc1ccncc1)c1cc(-c2ccccc2)nc2ccccc12 | -3 | / | -7 | / | / | /
Cc1coc2c(C)c3oc(=O)c(CCC(=O)N(C)CC(=O)O)c(C)c3cc12 | 0 | 5 | 6 | 0 | 10 | 4
CCN(C(=O)COc1cc(=O)n(C)c2ccccc12)c1cccc(Cl)c1 | 0 | 23 | -2 | -6 | 0 | 1
Oc1ccc(N2CCN(C(c3cccs3)c3nnnn3CCc3ccccc3)CC2)cc1 (stereo not given) | -2 | 30* | 17 | 3 | 0 | 19
CCCCn1c(NC(=O)c2ccccc2)c(C#N)c2nc3ccccc3nc21 | -3 | / | 8 | 59* | 55* | 44*
COc1cccc2c(SCC(=O)N/N=C/c3ccc(O)c(O)c3)cc(C)nc12 | 2 | 16 | 2 | / | / | /
O=C(Nc1ccc(S(=O)(=O)Nc2ccc(F)cc2)cc1)c1ccc(CN2CCOCC2)cc1 | 3 | 34* | 0 | 1 | 4 | 0
CC1=NN(c2ccccc2)C(=O)C1=Cc1ccccc1 | -2 | / | -12 | / | / | /
CCCn1nnc(NC(=S)NC(=O)/C=C/c2ccco2)n1 | -3 | 26* | -8 | 4 | 12 | 3
CC(C)N(Cc1ccccc1)C(=O)CN1C(=O)NC(Cc2ccccc2)(c2ccccc2)C1=O (stereo not given) | -16 | 5 | -4 | 7 | -8 | 26*
CC(=O)N1CCOc2ccc(S(=O)(=O)NCc3ccc(C)cc3)cc21 | -8 | 3 | 0 | 11 | 1 | 34*
COc1ccccc1CC(=O)NCc1ccc2c(c1)OCO2 | -4 | 0 | 7 | 5 | 1 | -2
COC(=O)c1c(NC(=O)COC(=O)CCNS(=O)(=O)c2ccccc2)sc(C)c1C | 1 | 26* | 6 | 2 | 9 | 3
NC(=S)n1[nH]c(-c2ccc([N+](=O)[O-])cc2)c(N=Nc2ccc(Cl)cc2)c1=O | / | / | / | 9 | 41* | 9
COC(=O)N1C[C@H](OCc2ccccc2)[C@H]2C[C@@H]1c1ccccc1O2 | -4 | / | 11 | / | / | /
COc1cccc(CNC(=O)[C@H]2CCCN2C(=O)[C@H]2CCCN2C(=O)c2ccc(F)c(C(F)(F)F)c2)c1 | -19 | / | -1 | / | / | /
CC(CCC(=O)O)(c1ccc(O)cc1)c1ccc(O)cc1 | -7 | -2 | -14 | 11 | 1 | 25*
C=CCN1[C@H](C)[C@H](c2ccccc2)Oc2cc(Br)ccc2S1(=O)=O | -3 | / | 8 | / | / | /
Cc1ccc(C)c(Cn2nnc3c(=O)[nH]c(C(=O)NCC4CCCO4)nc32)c1 (stereo not given) | 6 | 0 | -11 | 2 | 2 | 67*
O=C1OC2(CCCCC2)OC(=O)C1=CNc1nccs1 | -3 | -1 | -10 | 2 | 18 | 2
O=C(COC(=O)CNC(=O)c1ccccc1)NC12CC3CC(CC(C3)C1)C2 | 0 | / | -5 | / | / | /
COc1cccc(NC(=O)N2CCCC2C(=O)NCc2ccccc2F)c1 (stereo not given) | 7 | 2 | 6 | 0 | 2 | 3
